# Tested on: Fibroblast
# Assay: Multiplex assay against human fibroblast
# Format: toxicity, cell-based
# Summary of the method: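 Live cells were stained at seeding with Hoechst33342, BioTracker Green Microtubule Cytoskeleton Dye, MitoTracker Red and Annexin V Alexa Fluor 680, then imaged on a CQ1 microscope at 37°C and 5% CO2 after compound addition. CellPathfinder machine-learning gating split cells into Hoechst high-intensity objects or normal cells. Normal cells were split into healthy, pyknosed or fragmented nuclei, and pyknosed cells into mitotic or apoptotic. Tubulin, mitochondrial-mass and membrane-permeability phenotypes are per cents of healthy-nucleus cells.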
# [1] = 12 h, 1 µM, compound concentration 1 uM, replicate 1
# [2] = 12 h, 1 µM, compound concentration 1 uM, replicate 2
# [3] = 12 h, 10 µM, compound concentration 10 uM, replicate 1
# [4] = 12 h, 10 µM, compound concentration 10 uM, replicate 2
# [5] = 24 h, 1 µM, compound concentration 1 uM, replicate 1
# [6] = 24 h, 1 µM, compound concentration 1 uM, replicate 2
# [7] = 24 h, 10 µM, compound concentration 10 uM, replicate 1
# [8] = 24 h, 10 µM, compound concentration 10 uM, replicate 2
# [9] = 48 h, 1 µM, compound concentration 1 uM, replicate 1
# [10] = 48 h, 1 µM, compound concentration 1 uM, replicate 2
# [11] = 48 h, 10 µM, compound concentration 10 uM, replicate 1
# [12] = 48 h, 10 µM, compound concentration 10 uM, replicate 2
compound,measurement,setting,value
c1cn2cc(-c3ccc4cn[nH]c4c3)nc(Nc3ccc(N4CCOCC4)cc3)c2n1 [ENTOSPLETINIB],Population Apoptotic (%),[1],60%
same,Population Fragmented Nuclei (%),[1],23%
same,Population Healthy Nuclei (%),[1],36%
same,Population Hoechst High Intensity Objects (%),[1],14%
same,Population Membrane Permeable-Phenotype (%),[1],20%
same,Population Mitochondria Different-Phenotype (%),[1],12%
same,Population Mitotic Cells (%),[1],39%
same,Population Normal (%),[1],85%
same,Population Pyknosed Nuclei (%),[1],40%
same,Population Tubulin-Different-Phenotype (%),[1],52%
same,Total Cell Count,[1],81
same,Population Apoptotic (%),[2],40%
same,Population Fragmented Nuclei (%),[2],16%
same,Population Healthy Nuclei (%),[2],73%
same,Population Hoechst High Intensity Objects (%),[2],5%
same,Population Membrane Permeable-Phenotype (%),[2],10%
same,Population Mitochondria Different-Phenotype (%),[2],23%
same,Population Mitotic Cells (%),[2],60%
same,Population Normal (%),[2],94%
same,Population Pyknosed Nuclei (%),[2],9%
same,Population Tubulin-Different-Phenotype (%),[2],25%
same,Total Cell Count,[2],59
same,Population Apoptotic (%),[3],51%
same,Population Fragmented Nuclei (%),[3],24%
same,Population Healthy Nuclei (%),[3],3%
same,Population Hoechst High Intensity Objects (%),[3],41%
same,Population Membrane Permeable-Phenotype (%),[3],14%
same,Population Mitochondria Different-Phenotype (%),[3],4%
same,Population Mitotic Cells (%),[3],48%
same,Population Normal (%),[3],58%
same,Population Pyknosed Nuclei (%),[3],72%
same,Population Tubulin-Different-Phenotype (%),[3],23%
same,Total Cell Count,[3],1163
same,Population Apoptotic (%),[4],92%
same,Population Fragmented Nuclei (%),[4],30%
same,Population Healthy Nuclei (%),[4],2%
same,Population Hoechst High Intensity Objects (%),[4],25%
same,Population Membrane Permeable-Phenotype (%),[4],21%
same,Population Mitochondria Different-Phenotype (%),[4],82%
same,Population Mitotic Cells (%),[4],7%
same,Population Normal (%),[4],74%
same,Population Pyknosed Nuclei (%),[4],67%
same,Population Tubulin-Different-Phenotype (%),[4],78%
same,Total Cell Count,[4],56
same,Population Apoptotic (%),[5],60%
same,Population Fragmented Nuclei (%),[5],25%
same,Population Healthy Nuclei (%),[5],57%
same,Population Hoechst High Intensity Objects (%),[5],11%
same,Population Membrane Permeable-Phenotype (%),[5],23%
same,Population Mitochondria Different-Phenotype (%),[5],7%
same,Population Mitotic Cells (%),[5],40%
same,Population Normal (%),[5],88%
same,Population Pyknosed Nuclei (%),[5],16%
same,Population Tubulin-Different-Phenotype (%),[5],51%
same,Total Cell Count,[5],102
same,Population Apoptotic (%),[6],14%
same,Population Fragmented Nuclei (%),[6],14%
same,Population Healthy Nuclei (%),[6],74%
same,Population Hoechst High Intensity Objects (%),[6],4%
same,Population Membrane Permeable-Phenotype (%),[6],17%
same,Population Mitochondria Different-Phenotype (%),[6],15%
same,Population Mitotic Cells (%),[6],85%
same,Population Normal (%),[6],95%
same,Population Pyknosed Nuclei (%),[6],11%
same,Population Tubulin-Different-Phenotype (%),[6],21%
same,Total Cell Count,[6],78
same,Population Apoptotic (%),[7],48%
same,Population Fragmented Nuclei (%),[7],22%
same,Population Healthy Nuclei (%),[7],3%
same,Population Hoechst High Intensity Objects (%),[7],44%
same,Population Membrane Permeable-Phenotype (%),[7],23%
same,Population Mitochondria Different-Phenotype (%),[7],4%
same,Population Mitotic Cells (%),[7],51%
same,Population Normal (%),[7],55%
same,Population Pyknosed Nuclei (%),[7],74%
same,Population Tubulin-Different-Phenotype (%),[7],47%
same,Total Cell Count,[7],1126
same,Population Apoptotic (%),[8],89%
same,Population Fragmented Nuclei (%),[8],33%
same,Population Healthy Nuclei (%),[8],2%
same,Population Hoechst High Intensity Objects (%),[8],26%
same,Population Membrane Permeable-Phenotype (%),[8],8%
same,Population Mitochondria Different-Phenotype (%),[8],36%
same,Population Mitotic Cells (%),[8],10%
same,Population Normal (%),[8],73%
same,Population Pyknosed Nuclei (%),[8],64%
same,Population Tubulin-Different-Phenotype (%),[8],20%
same,Total Cell Count,[8],65
same,Population Apoptotic (%),[9],75%
same,Population Fragmented Nuclei (%),[9],29%
same,Population Healthy Nuclei (%),[9],65%
same,Population Hoechst High Intensity Objects (%),[9],15%
same,Population Membrane Permeable-Phenotype (%),[9],18%
same,Population Mitochondria Different-Phenotype (%),[9],6%
same,Population Mitotic Cells (%),[9],25%
same,Population Normal (%),[9],84%
same,Population Pyknosed Nuclei (%),[9],4%
same,Population Tubulin-Different-Phenotype (%),[9],39%
same,Total Cell Count,[9],104
same,Population Apoptotic (%),[10],33%
same,Population Fragmented Nuclei (%),[10],28%
same,Population Healthy Nuclei (%),[10],68%
same,Population Hoechst High Intensity Objects (%),[10],11%
same,Population Membrane Permeable-Phenotype (%),[10],9%
same,Population Mitochondria Different-Phenotype (%),[10],1%
same,Population Mitotic Cells (%),[10],66%
same,Population Normal (%),[10],88%
same,Population Pyknosed Nuclei (%),[10],2%
same,Population Tubulin-Different-Phenotype (%),[10],50%
same,Total Cell Count,[10],116
same,Population Apoptotic (%),[11],43%
same,Population Fragmented Nuclei (%),[11],14%
same,Population Healthy Nuclei (%),[11],4%
same,Population Hoechst High Intensity Objects (%),[11],47%
same,Population Membrane Permeable-Phenotype (%),[11],14%
same,Population Mitochondria Different-Phenotype (%),[11],0%
same,Population Mitotic Cells (%),[11],56%
same,Population Normal (%),[11],52%
same,Population Pyknosed Nuclei (%),[11],80%
same,Population Tubulin-Different-Phenotype (%),[11],17%
same,Total Cell Count,[11],1093
same,Population Apoptotic (%),[12],82%
same,Population Fragmented Nuclei (%),[12],24%
same,Population Healthy Nuclei (%),[12],6%
same,Population Hoechst High Intensity Objects (%),[12],64%
same,Population Membrane Permeable-Phenotype (%),[12],12%
same,Population Mitochondria Different-Phenotype (%),[12],12%
same,Population Mitotic Cells (%),[12],17%
same,Population Normal (%),[12],35%
same,Population Pyknosed Nuclei (%),[12],69%
same,Population Tubulin-Different-Phenotype (%),[12],46%
same,Total Cell Count,[12],1794
